Tests used:
[1] = molecular target: T1, Glucocorticoid receptor (Homo sapiens) (UniProt P04150); assay: Transrepression activity at glucocorticoid receptor in human A549 cells assessed as inhibition of IL1beta-stimulated NFkappaB-dependent E-selectin transcription by luciferase reporter gene assay relative to dexamethasone; format: cell-based
T1 sequence (whole entry): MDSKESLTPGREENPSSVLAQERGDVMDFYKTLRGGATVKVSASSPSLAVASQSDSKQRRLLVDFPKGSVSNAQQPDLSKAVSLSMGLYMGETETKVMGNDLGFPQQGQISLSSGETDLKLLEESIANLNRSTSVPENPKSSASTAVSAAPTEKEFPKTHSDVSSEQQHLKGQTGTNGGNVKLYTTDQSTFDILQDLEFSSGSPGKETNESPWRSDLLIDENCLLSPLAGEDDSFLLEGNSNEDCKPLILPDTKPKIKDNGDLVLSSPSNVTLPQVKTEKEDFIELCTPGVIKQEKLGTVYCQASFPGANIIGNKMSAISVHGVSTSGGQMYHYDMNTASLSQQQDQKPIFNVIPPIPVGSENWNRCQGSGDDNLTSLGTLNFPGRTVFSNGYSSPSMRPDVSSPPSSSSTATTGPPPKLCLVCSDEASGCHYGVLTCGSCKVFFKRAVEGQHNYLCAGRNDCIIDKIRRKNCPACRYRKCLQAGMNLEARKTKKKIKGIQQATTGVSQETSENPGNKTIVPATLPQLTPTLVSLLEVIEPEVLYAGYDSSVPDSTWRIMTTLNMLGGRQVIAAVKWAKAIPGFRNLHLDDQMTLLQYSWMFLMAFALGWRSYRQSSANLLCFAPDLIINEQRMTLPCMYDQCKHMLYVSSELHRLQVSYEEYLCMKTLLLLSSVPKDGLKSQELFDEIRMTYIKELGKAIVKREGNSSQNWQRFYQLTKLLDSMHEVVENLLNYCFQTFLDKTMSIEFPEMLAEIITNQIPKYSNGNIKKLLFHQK
In short: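 In A549 lung epithelial cells, NFkB activity was induced with IL-1β (0.5 ng/ml). Inhibition was quantitated as decreased luciferase activity. […] Values are means of two or more experiments in triplicate.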

[2] = molecular target: T2, Progesterone receptor (Homo sapiens, UniProt P06401); assay: Binding affinity to progesterone receptor (unknown origin) by fluorescence assay
T2 sequence (P06401 whole entry): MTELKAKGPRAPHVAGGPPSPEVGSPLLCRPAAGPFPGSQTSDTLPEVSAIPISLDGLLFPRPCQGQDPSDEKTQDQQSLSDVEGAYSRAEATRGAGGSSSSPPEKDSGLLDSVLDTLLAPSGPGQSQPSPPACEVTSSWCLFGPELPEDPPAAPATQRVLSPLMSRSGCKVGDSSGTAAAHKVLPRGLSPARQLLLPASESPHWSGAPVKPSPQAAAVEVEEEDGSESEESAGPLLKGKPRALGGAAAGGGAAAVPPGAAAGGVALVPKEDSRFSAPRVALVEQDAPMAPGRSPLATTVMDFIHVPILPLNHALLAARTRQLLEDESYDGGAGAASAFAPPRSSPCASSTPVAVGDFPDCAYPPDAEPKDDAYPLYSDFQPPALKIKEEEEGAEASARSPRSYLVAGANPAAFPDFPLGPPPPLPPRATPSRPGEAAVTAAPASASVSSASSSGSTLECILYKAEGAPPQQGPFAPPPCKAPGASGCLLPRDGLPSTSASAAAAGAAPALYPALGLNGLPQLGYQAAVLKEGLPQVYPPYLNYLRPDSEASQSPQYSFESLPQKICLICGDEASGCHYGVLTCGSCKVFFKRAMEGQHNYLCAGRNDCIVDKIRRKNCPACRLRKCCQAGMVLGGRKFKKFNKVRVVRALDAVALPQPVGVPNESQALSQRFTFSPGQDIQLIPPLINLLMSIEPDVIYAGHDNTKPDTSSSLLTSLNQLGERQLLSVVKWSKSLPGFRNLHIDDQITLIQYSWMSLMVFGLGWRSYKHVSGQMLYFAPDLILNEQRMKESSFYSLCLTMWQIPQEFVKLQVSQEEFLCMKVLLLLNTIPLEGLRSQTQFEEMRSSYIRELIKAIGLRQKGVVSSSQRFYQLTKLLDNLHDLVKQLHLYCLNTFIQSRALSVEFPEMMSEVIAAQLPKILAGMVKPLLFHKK
In short: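 Fluorescence polarization competition between test compound and a fluorescently labeled ligand for binding to full-length receptor or its ligand binding domain. IC50 was fit to the signal by four-parameter logistic equation. Ki = IC50/(1 + ligand concentration/Kd) (Cheng–Prusoff).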

[3] = molecular target: T3, Glucocorticoid receptor (Homo sapiens, UniProt P04150); assay: Transactivation activity at glucocorticoid receptor ligand binding domain (unknown origin) expressed in human Hela cells co-expressing GAL4 DNA binding domain assessed as NP-1-stimulated GRE activation by luciferase reporter gene assay; format: cell-based
T3 sequence (P04150 whole entry): T1 sequence (whole entry)

[4] = molecular target: T1, Glucocorticoid receptor (Homo sapiens); assay: Transrepression activity at glucocorticoid receptor in human A549 cells assessed as inhibition of PMA-stimulated AP1 response element by luciferase reporter gene assay relative to dexamethasone; format: cell-based
In short: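 Transrepression of AP-1 was run in A549 lung epithelial cells. […] Values are means of two or more experiments in triplicate.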

[5] = molecular target: T3, Glucocorticoid receptor; assay: Transrepression activity at glucocorticoid receptor in human A549 cells assessed as inhibition of PMA-stimulated AP1 response element by luciferase reporter gene assay; format: cell-based
[6] = molecular target: T3, Glucocorticoid receptor; assay: Transrepression activity at glucocorticoid receptor in human A549 cells assessed as inhibition of IL1beta-stimulated NFkappaB-dependent E-selectin transcription by luciferase reporter gene assay; format: cell-based
[7] = molecular target: T3, Glucocorticoid receptor; assay: Binding affinity to glucocorticoid receptor (unknown origin) by fluorescence assay

| SMILES | Efficacy [1] [%] | Ki [2] [nM] | EC50 [3] [nM] | Efficacy [4] [%] | EC50 [5] [nM] | EC50 [6] [nM] | Ki [7] [nM] |
| --- | --- | --- | --- | --- | --- | --- | --- |
| CC(C)(C)NC(=O)NCC(C)(C)[C@@H](c1ccccc1)c1ccc2c(cnn2-c2ccc(F)cc2)c1 | 65 | > 5000 | 429 | 74 | 57 | 58 | 5.14 |
| CC(C)(CNC(=O)CC(F)(F)F)[C@@H](c1ccccc1)c1ccc2c(cnn2-c2ccc(F)cc2)c1 | 90 | > 5000 | 129 | 91 | 12.4 | 6.85 | 0.81 |
| CC(C)(CNS(=O)(=O)CC(F)(F)F)[C@@H](c1ccccc1)c1ccc2c(cnn2-c2ccc(F)cc2)c1 | 86 | 406 | 202 | 74 | 20.4 | 7.6 | 0.64 |

From ChEMBL document CHEMBL2424625, “Synthesis and structure-activity relationships of novel indazolyl glucocorticoid receptor partial agonists” (Bioorg Med Chem Lett, 2013)
